Screens deposited in PubChem BioAssay by several laboratories.
An excerpt weighted towards active compounds, which were near 4.8% of everything screened.
NALP3 yeast inh: NALP3 inhibition in yeast. AID 2825. inhibition, % at 10 µM. actives 0.39% (n = 330,000). Yeast reconstituted NLRP3/ASC/caspase-1, beta-gal luminescence, 24 h;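 active means inhibition of 50% or more; inactive means inhibition below 50%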;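 further: plate controls were induced DMSO wells for no effect and uninduced yeast grown without galactose for full effect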
Calb FLC: C. albicans growth modulation with fluconazole; C. albicans CaCi-2 + fluconazole, Alamar Blue growth, 48 h; growth inhibition, % (no concentration beside the values); actives 0.57% (n = 300,000);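 active means growth inhibition above about 58% in most replicates, limit read from the data, passing the limit was not always enough; inconclusive means exactly half the replicates above a set limit; inactive means most replicates below a set limit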;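 further: all wells also contain fluconazole at 8 µg/ml as a sub-toxic cotreatment; 0% = median of DMSO wells and 100% = median of geldanamycin control wells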
UCH37 inh: human UCH37 deubiquitinating enzyme inhibition; Q9Y5K5; purified proteasome/UCH37, Ub-AMC cleavage fluorescence; inhibition, % (test concentration not listed); actives 0.33% (n = 330,000);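 active means mean inhibition over replicate wells above about 20%, limit read from the data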;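 further: 0% = compound-free wells with enzyme and 100% = wells lacking proteasome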
Target sequence (Q9Y5K5 whole entry, looked up): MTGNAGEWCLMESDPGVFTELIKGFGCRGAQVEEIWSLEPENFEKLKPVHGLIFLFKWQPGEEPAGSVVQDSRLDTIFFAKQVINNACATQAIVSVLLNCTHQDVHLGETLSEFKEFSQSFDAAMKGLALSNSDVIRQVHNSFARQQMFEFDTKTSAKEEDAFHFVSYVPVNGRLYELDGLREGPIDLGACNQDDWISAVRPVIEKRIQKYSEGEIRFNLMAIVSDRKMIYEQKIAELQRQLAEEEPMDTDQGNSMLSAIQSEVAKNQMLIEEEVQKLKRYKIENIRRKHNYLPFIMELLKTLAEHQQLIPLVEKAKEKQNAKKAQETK
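System: Proteasome-associated human UCH37 deubiquitinase; Input: 0.15 nM proteasome in added enzyme buffer; Also added: Ub-AMC substrate from 1 µM stock; Incubation: 30 min compound-proteasome preincubation then 25 min substrate reaction, room temperature; Detection: fluorescence, ex 355 nm, em 460 nm; Read-out: % inhibition of Ub-AMC cleavage fluorescence; Benchmarks: no-proteasome and no-compound wells.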
ATG4B inhibitor: ATG4B (human) cysteine protease inhibition. actives 0.51% (n = 340,000). Q9Y4P1. inhibition, % at 8.33 µM. ATG4B cleavage of LC3-PLA2, NBD-HPC fluorescence, 1 h. AID 504462; in the data active means inhibition above about 40%
Target sequence (Q9Y4P1 whole entry, looked up): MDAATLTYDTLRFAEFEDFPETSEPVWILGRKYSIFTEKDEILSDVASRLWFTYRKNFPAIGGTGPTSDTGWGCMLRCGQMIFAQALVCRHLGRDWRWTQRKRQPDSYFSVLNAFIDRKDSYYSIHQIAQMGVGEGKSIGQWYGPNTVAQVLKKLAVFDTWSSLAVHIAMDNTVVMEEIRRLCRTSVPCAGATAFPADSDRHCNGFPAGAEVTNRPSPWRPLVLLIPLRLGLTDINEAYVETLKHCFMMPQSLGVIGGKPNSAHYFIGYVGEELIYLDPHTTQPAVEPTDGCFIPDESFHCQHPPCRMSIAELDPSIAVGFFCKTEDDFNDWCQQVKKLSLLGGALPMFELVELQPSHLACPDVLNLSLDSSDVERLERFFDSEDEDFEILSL
ALR H2O2 inh: blocks human ALR sulfhydryl oxidase activity | P55789 | inhibition, % (test concentration not listed) | AID 485317 | purified ALR, DTT oxidation, H2O2 HRP-luminol luminescence | actives 3.8% (n = 290,000);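 active means mean replicate inhibition above about 79%, with every replicate also reaching it, limit read from the data; inconclusive means only one of the two criteria met; inactive means mean below limit and not every replicate reaching it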
NALP1 inh: NALP1 inhibition; S. cerevisiae NALP1/ASC/caspase-1 growth, X-gal OD620, 72 h; inhibition, % at 10 µM; actives 0.61% (n = 280,000); in the data active means inhibition mostly above about 24%, no sharp cut-off; inactive means mostly below about 32%
ATG4B conf: ATG4B (human) inhibition, single-dose confirmed. shares compounds with ATG4B inhibitor. ATG4B protease fluorescent substrate cleavage assay. inhibition, % at 8.33 µM. actives 92% (n = 320). AID 504757; in the data active means inhibition above about 39%
PLA2 counter: PLA2 (human) inhibition in ATG4B counter-screen; shares compounds with ATG4B inhibitor; purified PLA2, NBD-C6-HPC fluorescence, 45 min; actives 66% (n = 1,600); inhibition, % at 8.33 µM; in the data active means inhibition above about 50%
The depositor's hits bear a star; ? = inconclusive; · = no result shown.

SMILES | NALP3 yeast inh | Calb FLC | UCH37 inh | ATG4B inhibitor | ALR H2O2 inh | NALP1 inh | PLA2 counter | others
Cc1ccc(OCC(=O)NN=Cc2cn(Cc3ccccc3)c3ccccc23)cc1 | · | · | 0 | · | · | · | ·
Cc1cc([N+](=O)[O-])nn1CCCC(=O)Nc1cc(Oc2ccc(F)cc2)cc([N+](=O)[O-])c1 | 9 | -5 | 5 | 61* | 14 | 27 | 62*
Cc1nc2n[nH]c(N)c2c2c1COC(C)(C)C2 | 8 | 5 | 1 | 2 | 62 | -15 | ·
CC(=NO)c1ccc2c3ccccc3n(C)c2c1 | · | · | -50 | · | · | · | ·
Cc1ccccc1S(=O)(=O)Nc1nc2ccccc2nc1N1CCc2ccccc2C1 | 12 | ? | -43 | 43* | -3 | 6 | 29 | ATG4B conf=62*
O=C(O)CN1C(=O)/C(=C\c2cc(Br)ccc2OCc2ccccc2Cl)SC1=S | 6 | -10 | 15 | 50* | 8 | -7 | 81*
O=S(=O)(Nc1nc2ccccc2nc1N1CCc2ccccc2C1)c1ccc(Cl)cc1 | 17 | 15 | · | 40* | -6 | · | 4 | ATG4B conf=85*
COc1ccc(Oc2ccc(C=NNC(=O)c3cccnc3)cc2[N+](=O)[O-])cc1 | · | · | 6 | · | · | · | ·
COc1ccc(C=NNC(=O)c2cc(-c3ccc(C)cc3C)nc3ccccc23)cc1COC(C)=O | · | · | -4 | · | · | · | ·
Cc1ccc(C(=O)O/N=C2\CCCc3ccccc32)cc1 | 14 | -23 | · | 43* | 2 | 5 | 48 | ATG4B conf=58*
Cc1cc(C)cc(N(CC(=O)Nc2ccccc2-c2ccccc2)S(=O)(=O)c2ccccc2)c1 | 11 | 7 | 2 | 57* | -4 | 6 | 14
COc1ccc(/C=C2\Oc3cc(OCC(=O)N4CCC[C@H]4C(=O)O)ccc3C2=O)c(OC)c1 | -13 | -6 | 3 | -37 | 52 | 1 | ·
Cc1ccc(-n2c(SCC(=O)NN=Cc3ccc(C)s3)nnc2-c2ccccc2)cc1 | · | · | 2 | · | · | · | ·
CN(CC(=O)Nc1ccc(C#N)cc1)CC(=O)Nc1ccc(N2CCOCC2)cc1 | 7 | -13 | 3 | 41* | · | 27 | 2
O=C(CCc1nc(-c2cccs2)no1)NCc1ccc(F)cc1Cl | 7 | -3 | 1 | 43* | · | -6 | 54*
CS(=O)(=O)c1cc([N+](=O)[O-])c(Sc2nc3ccccc3[nH]2)c([N+](=O)[O-])c1 | 23 | 12 | 7 | -4 | -26 | 6 | ·
CCc1ccc(C=c2sc(=CC(=O)C(C)(C)C)[nH]c2=O)cc1 | · | · | 6 | · | · | · | ·
Cc1ccc(S(=O)(=O)NN2C(=O)/C(=C/c3cccs3)SC2=S)cc1 | 3 | 0 | 12 | -2 | · | · | ·
Cc1ccc(OC(=O)COc2ccccc2C)cc1 | 21 | -8 | 6 | 1 | -8 | 10 | ·
C=CCn1c(=C(C#N)c2nc3ccccc3n2C)sc(=Cc2cc(OC)c(OC)c(OC)c2)c1=O | · | · | 4 | · | · | · | ·
O=C(O)CC/C(=C\c1ccccc1[N+](=O)[O-])c1nc2ccccc2s1 | 4 | 56 | 4 | 53* | 97* | 10 | 51*
Cc1ccc(/C=N/Nc2ccnc3cc(Cl)ccc23)c(C)c1 | 13 | -7 | · | 46* | -2 | 60* | 40
Cc1ccc(-c2cc(-c3ccccc3C)[nH]n2)c(O)c1 | 21 | -15 | -1 | 57* | 11 | -20 | 74*
O=C(O)C1Nc2ccc(Br)cc2C2C=CCC12 (configuration not stated) | -1 | 20 | 11 | 64* | 30 | 0 | 21 | ATG4B conf=32
Cc1nn(-c2ccc(F)cc2)c(Cl)c1C=NNC(=O)c1cccc(S(=O)(=O)N2CCCC2)c1 | · | · | 5 | · | · | · | ·
SMILES | NALP3 yeast inh | Calb FLC | UCH37 inh | ATG4B inhibitor | ALR H2O2 inh | NALP1 inh | PLA2 counter | others
CC(C)(O)c1ccccc1CC[C@@H](SCC1(CC(=O)O)CC1)c1cccc(/C=C/c2ccc3ccc(Cl)cc3n2)c1 | 8 | · | -25 | 92* | · | · | 92*
Cc1cc(C)cc(N2C(=O)CN(Cc3sccc3C)C2=S)c1 | 15 | -19 | 1 | 94* | -3 | 25 | 94*
Cn1cccc1/C=C1\SC(=S)N(Nc2ccccc2)C1=O | 21 | 7 | 4 | 9 | 1 | 10 | ·
CC(Sc1nnc(-c2cccnc2)n1N)C(=O)N1CCOCC1 (configuration not stated) | -1 | -5 | 2 | -1 | -10 | · | ·
CCOC(=O)C1CCCCN1Cc1cccc(F)c1 (configuration not stated) | 8 | -3 | 2 | 2 | 2 | 49 | ·
Cc1cccc(NC(=O)COC(=O)c2ccccc2-c2nc3ccccc3s2)c1C | 31 | 11 | 2 | 48* | 3 | 34 | 51*
O=C(Nc1ccc2nc(-c3ccco3)c(-c3ccco3)nc2c1)NC1CC1 | 7 | 7 | · | 55* | · | 1 | 60*
COc1cc(OC)cc(-c2nnc(Nc3nc4c(F)cccc4s3)o2)c1 | 10 | 115* | -112 | 57* | -3 | 4 | 11 | ATG4B conf=51*
CCn1cc(C=NNC(=O)c2ccccc2Cl)cn1 | · | · | -1 | · | · | · | ·
Cc1noc(C)c1C(=O)N1CCCC1 | 19 | -11 | 0 | 0 | 7 | 0 | ·
C/C(C=NNC(=O)C(O)c1ccccc1)=C\c1ccccc1 (configuration not stated) | · | · | 1 | · | · | · | ·
CON=CC(=NNc1ccc(OC)cc1)C(=O)c1ccccc1 | · | · | 1 | · | · | · | ·
O=C1CCC(CCC(=O)N2CCCC(C(=O)c3ccc4c5c(cccc35)CC4)C2)=NN1 (configuration not stated) | -7 | -5 | -26 | 3 | -17 | 10 | ·
CCN(CC)CCN1C(=O)c2ccccc2NC1c1ccc(N(C)C)cc1 (configuration not stated) | 1 | 0 | -4 | 11 | 48 | 65 | ·
Cc1nn(-c2ccccc2)c(N)c1N=Nc1ccccc1 | · | -1 | 6 | 73* | -2 | 19 | 81*
Cc1ccccc1CNC(=O)c1ccc(CSCc2ccccc2)cc1 | 27 | 0 | 5 | 49* | 0 | 34 | 68*
COC(=O)Oc1ccc(C=NNC(=O)CSCc2ccccc2Br)cc1OC | · | · | 4 | · | · | · | ·
C#CCOCCOCCOCCNc1nc(N2CCN(C(=O)CCCCCCCCCCNC(=O)[C@H](CCCCN)n3cc(C)nn3)CC2)nc(N2CCN(C(=O)CCCCCCCCCCNC(=O)[C@H](CCCN=C(N)N)n3cc(C[C@@H](C)CC)nn3)CC2)n1 | 8 | · | · | 69* | 3 | · | 70*
